Publication PMC4957400 (MedChemComm, 2016)
“Also recorded” adds a separate entry of the source. Numbered stars: 1 amine (or outer) side, 2 acyl side, 3 side chain; on linkers, the order of the positions; unused ones are H or OH. Suc = O=C(CCC(=O)[*:2])[*:1]

Tests used:
HIV-1 RRE IIB RNA = test: Dissociation constants by electrophoretic mobility shift assay; type: binding; conditions: EMSA, average of at least three experiments
[1] = tested on: U87 CXCR4 human glioblastoma cell line stably transfected with CD4 and CXCR4; test: MTT toxicity assay; type: cell-based; conditions: for toxicity (MTT assay): U87 CXCR4 cells, concentrations up to 100 μM; for cell viability (MTT assay in parallel with second p24 screening): at 40 μM
How it was run: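 MTT viability read in U87 human glioblastoma cells stably transfected with CD4 and CXCR4, with cells receiving no compound as the control. It was run as a toxicity screen of test peptides and again in parallel with the second p24 ELISA screen of HIV replication.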

[2] = tested on: HIV-1 capsid protein p24 production; type: cell-based; conditions: p24 ELISA; for inhibition of p24 expression: 40 μM; for suppression of HIV replication / inhibition of p24 / inhibition of the production of p24: initial screen; for suppression of HIV replication / inhibition of p24: 100 μM; for inhibition of the production of p24: 10 μM
wild-type RRE IIB RNA = conditions: EMSA; cited from earlier work

| Substance | Kd (HIV-1 RRE IIB RNA) [nM] | suppression of HIV replication / inhibition of p24 [2] | further results |
| --- | --- | --- | --- |
| (KACRKK)2*KLKBBAY [Peptide A6] | 60 ± 10 | greatly suppressed HIV replication; also recorded: complete or virtually complete inhibition of p24 | toxicity (MTT assay) [1]: slight toxicity; also recorded: nearly non-toxic; cell viability (MTT assay in parallel with second p24 screening) [1]: confirmed cell viability; inhibition of p24 expression [2]: approximately 90% |
| (KKACRK)2*KLKBBAY [Peptide A7] | 70 ± 30 | greatly suppressed HIV replication; also recorded: complete or virtually complete inhibition of p24 | toxicity (MTT assay) [1]: cytotoxicity in a dose-dependent manner; also recorded: moderate toxicity; cell viability (MTT assay in parallel with second p24 screening) [1]: confirmed cell viability; inhibition of p24 expression [2]: approximately 90%; inhibition of the production of p24 [2]: 60% |
| (KKBBAK)2*LLKY [Peptide A8] | 660 ± 90 |  |  |
| (KKK)2*KACRLKY [Peptide A3] | 140 ± 50 | greatly suppressed HIV replication |  |
| (KKK)2*KLKACRY [Peptide A4] | 20 ± 4 | greatly suppressed HIV replication; also recorded: complete or virtually complete inhibition of p24 | toxicity (MTT assay) [1]: slight toxicity |
| (KKK)2*LKBBAKBBAY [Peptide A1] | 280 ± 80 | greatly suppressed HIV replication; also recorded: complete or virtually complete inhibition of p24 |  |
| (KKK)2*LKBBALY [Peptide A2] | 130 ± 30 |  |  |
| (KKKBBA)2*KLKBBAY [Peptide A9] | 120 ± 40 |  |  |
| (KKL)2*KKBBAKBBAY [Peptide A14] | 170 ± 50 |  |  |
| (KKL)2*LKKBBAY [Peptide A12] | 330 ± 100 |  |  |
| (KLK)2*KKKBBAY [Peptide A11] | 1430 ± 870 |  | inhibition of the production of p24 [2]: 40% |
| (KLK)2*LKKBBAY [Peptide A10] | 300 ± 40 |  |  |
| (LLK)2*KKBBAKY [Peptide A13] | 210 ± 30 |  |  |
| Suc-TRQARRNRRRRWRERQRAAAAR-NH2 [Rev17] |  |  | Kd (wild-type RRE IIB RNA): 100 nM |
